# Assay outcomes from PubChem.
# PMI activator: phosphomannose isomerase (human) activation | P34949 | purified human PMI, coupled resazurin fluorescence, 20 min; stronger effect = higher value; 1 = vehicle control, 0 substrate-free wells | activation factor at 20 µM | 0.005% of 190,000 active | AID 1214;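 active means activation factor of 2 or more at 20 µM, relative to plate controls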
# Target sequence (P34949 whole entry, looked up): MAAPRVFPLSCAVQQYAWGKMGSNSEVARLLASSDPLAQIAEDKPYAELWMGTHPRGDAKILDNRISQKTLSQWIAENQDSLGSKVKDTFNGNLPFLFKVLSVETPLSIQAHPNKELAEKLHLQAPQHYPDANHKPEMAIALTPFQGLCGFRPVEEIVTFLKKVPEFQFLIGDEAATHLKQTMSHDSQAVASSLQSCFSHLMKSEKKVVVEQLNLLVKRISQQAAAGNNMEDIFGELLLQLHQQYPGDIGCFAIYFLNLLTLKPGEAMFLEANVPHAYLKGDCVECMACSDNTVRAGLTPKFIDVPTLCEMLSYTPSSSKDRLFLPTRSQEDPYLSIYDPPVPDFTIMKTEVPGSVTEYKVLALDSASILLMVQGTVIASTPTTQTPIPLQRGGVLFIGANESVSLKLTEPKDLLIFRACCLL
# PMI act hi M6P: increases human PMI activity with near-saturating mannose 6-phosphate. coupled PMI enzyme assay, resazurin fluorescence, 20 min; stronger effect = higher value; 1 = untreated enzyme, 0 = substrate-free blank. 0.34% of 190,000 active. activation factor at 20 µM. AID 1216. P34949;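 active means activation factor of 2 or more at 20 µM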
#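 Test system: human phosphomannose isomerase with PGI, G6PDH, diaphorase coupling enzymes; Amount: PMI at 15 ng/mL final; Reagent: Mannose-6-phosphate 1.0 mM (near-saturating) plus 0.22 mM NADP+; Timing: 20 min, room temperature; Technique: resorufin fluorescence at Ex 544/Em 590 nm; Dosing: 20 µM single dose.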
# L major viab: Leishmania major promastigote growth inhibition; 9% of 200,000 active; Leishmania major promastigotes, resazurin fluorescence viability; AID 1063; inhibition, % at 10 µM; in the data active means inhibition above about 50%;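 further: promastigotes grown with compound for 44 hours at 28 °C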
# WT yeast gro inh: growth inhibition of WT yeast, mitochondrial fusion screen | mitochondrial fusion phenotypic screen, WT strain | inhibition, % at 10 µM | 2.1% of 190,000 active | AID 1362; in the data active means inhibition above about 58%; tested in S. cerevisiae
# Diaphorase act: diaphorase activation or chemical reduction counter-screen | Diaphorase/resazurin coupled assay, resorufin fluorescence, 16 min; stronger effect = higher value; 1 = vehicle wells, 0 = NADH-free wells | AID 1229 | 0.005% of 190,000 active | activation factor at 20 µM;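 active means diaphorase activity raised at least twofold by the compound at 20 µM; inactive means activation factor below 2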
#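 Material: purified diaphorase enzyme from Clostridium kluyveri; Also added: 0.114 mM NADH and 0.1 mM resazurin, final amounts; Doses: single compound dose of 20 µM, 1% DMSO final; Times: 16 min enzyme reaction, ambient temperature; Detection: resorufin fluorescence, excitation 544 nm, emission 590 nm; Measure: increased resorufin signal from activators or reducing compounds.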
# A number is an active result; – = inactive; · = no result shown. This is a sample that favours compounds with a hit; in the whole collection about 10% have one here.
SMILES,PMI activator,PMI act hi M6P,L major viab,WT yeast gro inh,Diaphorase act
FC(F)Sc1ccc(NC(=S)NC2CCCCC2)cc1,–,–,–,–,–
Brc1cccc(-c2cnco2)c1,–,–,–,–,–
Cc1ccsc1-c1nc(-c2ccccc2)c(-c2ccccc2)[nH]1,–,–,–,–,–
CCN(c1ccccc1)S(=O)(=O)c1ccc(Cl)c(C(=O)OCC(=O)c2[nH]c(C)c(C(C)=O)c2C)c1,–,–,53,–,–
Cc1ccn2c(Nc3ccccc3C)c(-c3ccccn3)nc2c1,–,–,101,72,–
CCNC(=O)C(C)Oc1ccc(Cl)cc1Cl (centres undefined),–,–,–,–,–
Oc1ccc2ccccc2c1CN1CCN(c2ccccc2)CC1,–,–,–,–,–
CNc1nc(SC)nc2ccccc12,–,–,–,–,–
COC(=O)C1=C(C)N(c2ccc(Cl)c(Cl)c2)C(=O)C1,–,–,80,–,–
Cc1ccc(Nc2ccc(C(=O)O)cc2N)cc1,–,–,–,73.4,–
Cc1c(C(=O)OCC(=O)NCC2CCCO2)cccc1[N+](=O)[O-] (centres undefined),–,–,–,–,–
CC(C)(C)c1ccc(S(=O)(=O)N2CCN(CCC#N)CC2)cc1,–,–,56,–,–
Cc1ccc(OCC(=O)N/N=C/c2cc([N+](=O)[O-])ccc2N2CCCCC2)cc1,–,–,96.3,–,–
Cc1ccccc1NC(=O)Nc1nnc(Cc2ccc([N+](=O)[O-])cc2)s1,–,–,–,–,–
CCCn1c(NCc2ccccc2NS(=O)(=O)c2ccc(C)cc2)nc2ccccc21,–,–,96,–,–
O=C(CSc1nc2ccccc2o1)Nc1nc(-c2ccccc2)cs1,–,–,–,63,–
COc1ccc(NS(=O)(=O)c2cc(NC(=O)[C@@H](NC(=O)c3ccccc3)C(C)C)ccc2C)cc1,–,–,–,–,–
Cc1ccc2nc(COc3ccc(Cl)cc3)cc(=O)n2c1,–,–,–,–,–
Cc1cc(C)nc(N2CCCC(C(=O)NCc3ccccc3F)C2)n1 (centres undefined),–,–,–,–,–
CC#CC(=O)N1CCC(CO)(CCc2ccccc2)CC1,–,–,–,–,–
COc1ccccc1CNC(=O)C(NC(=O)c1ccccc1C)C(C)C (centres undefined),–,–,–,–,–
O=C1C(Nc2cccc(O)c2)=C(N2CCCCC2)C(=O)c2ccccc21,–,–,97.7,–,–
On1c(-c2ccc(Cl)cc2)nc2ccccc21,–,–,–,79,–
COc1cc(OC)cc(C(=O)N[C@H](C(=O)Nc2nc3ccc(S(C)(=O)=O)cc3s2)C(C)C)c1,–,–,–,–,–
C/C(=N\NC(=O)c1ccc(O)cc1)c1ccc2c(c1)Nc1ccccc1S2,–,–,75,–,–
SMILES,PMI activator,PMI act hi M6P,L major viab,WT yeast gro inh,Diaphorase act
O=C(NC1=NCCS1)c1cc(-c2ccccc2)nn1-c1ccccc1,–,–,·,·,–
CCC(C)(C)n1nnnc1C(c1cc2ccc(C)cc2[nH]c1=O)N(Cc1cccnc1)Cc1ccco1 (centres undefined),–,–,82.8,–,–
O=C(COC(=O)c1cncc(Br)c1)NC1CCCCCC1,–,–,–,–,–
COC(=O)C1(O)CC(C(C)C)=NN1C(=O)c1ccccc1 (centres undefined),–,–,–,–,–
COCCN1CC(=O)N(c2cccc(C)c2C)C(c2ccc(Cl)cc2)C1=O (centres undefined),–,–,–,–,–
COc1ccc(NC(=O)CCCn2c(=O)oc3ccccc32)cc1Cl,–,–,57.5,–,–
CSc1ccc(Cl)c(C(=O)NCCOc2cc(C(C)C)ccc2C)c1,–,–,–,67,–
CC(=O)Nc1ccc(NC(=O)C(C)Oc2ccc(Cl)cc2Cl)cc1 (centres undefined),–,–,57,–,–
Cc1[nH][nH]c(=O)c1C(c1ccc(-c2ccc(Cl)c(C(=O)O)c2)o1)c1c(C)[nH][nH]c1=O,–,–,–,–,–
COc1cc2c(cc1NC(=O)Nc1ccc(C)cc1)oc1ccccc12,–,–,98,96,–
COc1ccc(Nc2cc(C)c3ccccc3n2)cc1,–,–,82.5,–,–
CSc1ccccc1C(=O)C1CCCN(C(=O)CCN2CCCO2)C1 (centres undefined),–,–,–,–,–
OC(COc1ccccc1)CN1CCOCC1 (centres undefined),–,–,–,–,–
CCC12CN(C(=O)c3ccc(C)cc3)CC(CC)(CN(C(=O)c3ccc(C)cc3)C1)C2=O,–,–,51.9,–,–
Cc1ccc(C(=O)NNC(=S)NC(=O)c2ccc(Cl)cc2)cc1,–,–,64,–,–
Cc1ccc(CN2CCN(C/C(Cl)=C/c3ccccc3)CC2CCO)o1 (centres undefined),–,–,78,–,–
CCc1ccc(OCC(=O)NC(C)(C)C)cc1,–,–,62.7,–,–
Cc1ccc(-c2cc(C(F)F)n3ncc(C(=O)N4CCc5ccccc5C4)c3n2)cc1,–,–,–,76.9,–
Cn1c(=O)c2nc(NCc3ccccc3)cnc2n(C)c1=O,–,–,–,–,–
COc1ccc(-n2nc([N+](=O)[O-])c(=NCCc3cccc(C)c3)n2O)cc1,–,–,81,–,–
CCOc1cc(CNc2ccc3[nH]c(=O)[nH]c3c2)ccc1OCC(=O)NC(C)(C)C,–,–,–,·,–
O=C(N/N=C1\CCCc2c1[nH]c1ccc([N+](=O)[O-])cc21)c1ccncc1,–,–,–,–,–
O=C(Nc1cccc(-c2nc3ncccc3o2)c1)c1ccccc1,–,–,100,–,–
COc1ccc(C(=O)/C=C/Nc2ccc(S(=O)(=O)Nc3nc(C)cc(C)n3)cc2)cc1OC,–,–,–,–,–
CC(C)COC(=O)N(C)c1ccc(C(O)(C(F)(F)F)C(F)(F)F)cc1,–,–,100,–,–
SMILES,PMI activator,PMI act hi M6P,L major viab,WT yeast gro inh,Diaphorase act
O=C(Cc1ccccc1)Nc1cc([N+](=O)[O-])ccc1N1CCOCC1,–,–,–,–,–
COc1cc(CN2C(=S)NC(C)(C)CC2(C)O)cc(OC)c1 (centres undefined),–,–,–,–,–
O=C(COC(=O)C1CSC2(c3ccc(F)cc3)CCC(=O)N12)NC(=O)NC1CCCC1 (centres undefined),–,–,–,–,–
CC1=CSC2=NC(=O)/C(=C\c3cccn3-c3ccc([N+](=O)[O-])cc3)C(=N)N12,–,–,59.9,–,–
CC1=CC(C)(C)N=C(Nc2nc(C)c3cc(C)cc(C)c3n2)N1,–,–,97,–,–
S=C(Nc1ccc(Br)cc1)N1CCn2cccc2C1c1cccnc1 (centres undefined),–,–,96.1,–,–
